According to ChEMBL document CHEMBL1125337, “Synthesis and antibacterial activity of a series of basic amides of teicoplanin and deglucoteicoplanin with polyamines” (J Med Chem, 1992):
In brackets after ≈: the same amount, converted by molar mass.

Experiments:
Staphylococcus aureus = test: Minimum inhibitory concentration against Staphylococcus aureus L 165; format: functional
Outline: (§1)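 MIC (µg/mL) by microbroth dilution in Iso-Sensitest broth; final inoculum 10^4 cfu/mL; 24 h at 37 °C in air.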

Pseudomonas aeruginosa = test: Minimum inhibitory concentration against Pseudomonas aeruginosa ATCC 10145; format: functional; outline: as §1
Streptococcus pyogenes [1] = test: Minimum inhibitory concentration against Streptococcus pyogenes L 49; format: functional
Outline: (§2)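 MIC (µg/mL) by microbroth dilution in Todd-Hewitt broth, final inoculum 10^4 cfu/mL, incubated 24 h at 37 °C in air.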

[2] = tested on: Staphylococcus epidermidis; test: Minimum inhibitory concentration against Staphylococcus epidermidis ATCC 12228; format: functional; outline: as §1
Enterococcus faecalis = test: Minimum inhibitory concentration against Enterococcus faecalis ATCC 7080; format: functional
Outline: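 Microbroth dilution MIC (µg/mL), final inoculum 10^4 cfu/mL, incubated 24 h at 37 °C in air.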

[3] = Association constant to Ac2-L-Lys-D-Ala-D-Ala determined at pH 9; Value ranges from 5E4-7.5E4
Proteus vulgaris = test: Minimum inhibitory concentration against Proteus vulgaris ATCC 881; format: functional; outline: as §1
Streptococcus pneumoniae = test: Minimum inhibitory concentration against Streptococcus pneumoniae L 44; format: functional; outline: as §2
Escherichia coli = test: Minimum inhibitory concentration against Escherichia coli L 47; format: functional; outline: as §1
[4] = tested on: Staphylococcus haemolyticus; test: Minimum inhibitory concentration against Staphylococcus haemolyticus L 602; format: functional; outline: as §1
Streptococcus pyogenes [5] = test: Efficacy of compound administered perorally against Streptococcus pyogenes L 49 Septicemia in mouse; format: functional; conditions: po
Outline: (§3)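 Mice were infected intraperitoneally with about 10^5 Strep. pyogenes L 49 cells, about 100 times the 50% lethal dose. Groups of 5–8 mice were treated once right after challenge, by the route stated in the line. ED50 (mg/kg) was derived from percentage survival at each dose on day 7 (Spearman-Kärber).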

Streptococcus pyogenes [6] = test: Efficacy of compound administered subcutaneously against Streptococcus pyogenes L 49 Septicemia in mouse; format: functional; conditions: sc; outline: as §3
[7] = Association constant to Ac2-L-Lys-D-Ala-D-Ala determined at pH 9; Value ranges from (9.5E4-3.5E5)
Streptococcus pyogenes [8] = test: Minimum inhibitory concentration of compound was determined against Streptococcus pyogenes L 49 in mouse; format: functional

| MIC (Staphylococcus aureus) [µg/mL] | MIC (Pseudomonas aeruginosa) [µg/mL] | MIC (Streptococcus pyogenes [1]) [µg/mL] | MIC [2] [µg/mL] | MIC (Enterococcus faecalis) [µg/mL] | Ka [3] [M⁻¹] | MIC (Proteus vulgaris) [µg/mL] | MIC (Streptococcus pneumoniae) [µg/mL] | MIC (Escherichia coli) [µg/mL] | Ka [7] [M⁻¹] | MIC (Streptococcus pyogenes [8]) [µg/mL] | SMILES | MIC [4] [µg/mL] | ED50 (Streptococcus pyogenes [5]) [mg/kg] | ED50 (Streptococcus pyogenes [6]) [mg/kg] |
| --- | --- | --- | --- | --- | --- | --- | --- | --- | --- | --- | --- | --- | --- | --- |
| 0.063 (≈ 0.0491 µM) | 64 (≈ 49.8 µM) | 0.125 (≈ 0.0973 µM) | 0.063 (≈ 0.0491 µM) | 0.125 (≈ 0.0973 µM) | 75000 | 64 (≈ 49.8 µM) | 0.125 (≈ 0.0973 µM) | 8 (≈ 6.23 µM) | – | – | NCCNCCNC(=O)[C@H]1NC(=O)[C@H]2NC(=O)[C@H](NC(=O)[C@@H]3NC(=O)[C@H]4NC(=O)[C@@H](Cc5ccc(c(Cl)c5)Oc5cc3cc(c5O)Oc3ccc(cc3Cl)[C@H]2O)NC(=O)[C@H](N)c2ccc(O)c(c2)Oc2cc(O)cc4c2)c2ccc(O)c(c2)-c2c(O)cc(O)cc21 | 0.125 (≈ 0.0973 µM) | – | – |
| 0.25 (≈ 0.119 µM) | – | 0.063 (≈ 0.0301 µM) | 0.063 (≈ 0.0301 µM) | 0.125 (≈ 0.0597 µM) | – | – | 0.125 (≈ 0.0597 µM) | – | 350000 | – | CC(=O)N[C@@H]1[C@H](O[C@@H]2c3ccc(c(Cl)c3)Oc3cc4cc(c3O[C@@H]3O[C@@H](CO)[C@@H](O)[C@H](O)[C@@H]3NC(=O)CCCCCCC(C)C)Oc3ccc(cc3Cl)C[C@H]3NC(=O)[C@H](N)c5ccc(O)c(c5)Oc5cc(O)cc(c5)[C@H](NC3=O)C(=O)N[C@H]4C(=O)N[C@H]3C(=O)N[C@@H]2C(=O)N[C@H](C(=O)NCCNCCNCCNCCNCCN)c2cc(O)cc(O[C@H]4O[C@H](CO)[C@@H](O)[C@@H](O)[C@@H]4O)c2-c2cc3ccc2O)O[C@@H](CO)[C@@H](O)[C@@H]1O | 0.125 (≈ 0.0597 µM) | 112 | 0.08 |
| 0.25 (≈ 0.127 µM) | – | 0.063 (≈ 0.0321 µM) | 0.063 (≈ 0.0321 µM) | 0.125 (≈ 0.0636 µM) | – | – | 0.125 (≈ 0.0636 µM) | – | 350000 | – | CC(=O)N[C@@H]1[C@H](O[C@@H]2c3ccc(c(Cl)c3)Oc3cc4cc(c3O[C@@H]3O[C@@H](CO)[C@@H](O)[C@H](O)[C@@H]3NC(=O)CCCCCCC(C)C)Oc3ccc(cc3Cl)C[C@H]3NC(=O)[C@H](N)c5ccc(O)c(c5)Oc5cc(O)cc(c5)[C@H](NC3=O)C(=O)N[C@H]4C(=O)N[C@H]3C(=O)N[C@@H]2C(=O)N[C@H](C(=O)NCCNCCN)c2cc(O)cc(O[C@H]4O[C@H](CO)[C@@H](O)[C@@H](O)[C@@H]4O)c2-c2cc3ccc2O)O[C@@H](CO)[C@@H](O)[C@@H]1O | 0.25 (≈ 0.127 µM) | 60 | 0.09 |
| 0.125 (≈ 0.0606 µM) | – | 0.063 (≈ 0.0306 µM) | 0.063 (≈ 0.0306 µM) | 0.125 (≈ 0.0606 µM) | – | – | 0.125 (≈ 0.0606 µM) | – | 350000 | – | CC(=O)N[C@@H]1[C@H](O[C@@H]2c3ccc(c(Cl)c3)Oc3cc4cc(c3O[C@@H]3O[C@@H](CO)[C@@H](O)[C@H](O)[C@@H]3NC(=O)CCCCCCC(C)C)Oc3ccc(cc3Cl)C[C@H]3NC(=O)[C@H](N)c5ccc(O)c(c5)Oc5cc(O)cc(c5)[C@H](NC3=O)C(=O)N[C@H]4C(=O)N[C@H]3C(=O)N[C@@H]2C(=O)N[C@H](C(=O)NCCCN2CCCCNCCCC2)c2cc(O)cc(O[C@H]4O[C@H](CO)[C@@H](O)[C@@H](O)[C@@H]4O)c2-c2cc3ccc2O)O[C@@H](CO)[C@@H](O)[C@@H]1O | 0.125 (≈ 0.0606 µM) | 90 | 0.08 |
| 0.063 (≈ 0.0525 µM) | > 128 | 0.125 (≈ 0.104 µM) | 0.016 (≈ 0.0133 µM) | 0.125 (≈ 0.104 µM) | – | 128 (≈ 107 µM) | 0.125 (≈ 0.104 µM) | 64 (≈ 53.4 µM) | – | 0.13 (≈ 0.108 µM) | N[C@H]1C(=O)N[C@@H]2Cc3ccc(c(Cl)c3)Oc3cc4cc(c3O)Oc3ccc(cc3Cl)[C@@H](O)[C@@H]3NC(=O)[C@H](NC(=O)[C@@H]4NC(=O)[C@@H](NC2=O)c2cc(O)cc(c2)Oc2cc1ccc2O)c1ccc(O)c(c1)-c1c(O)cc(O)cc1[C@@H](C(=O)O)NC3=O [TEICOPLANIN AGLYCON] | 0.25 (≈ 0.209 µM) | – | 0.95 |
| 0.063 (≈ 0.047 µM) | 64 (≈ 47.7 µM) | 0.063 (≈ 0.047 µM) | 0.063 (≈ 0.047 µM) | 0.125 (≈ 0.0932 µM) | 75000 | 128 (≈ 95.4 µM) | 0.125 (≈ 0.0932 µM) | 4 (≈ 2.98 µM) | – | – | NCCNCCCNCCNC(=O)[C@H]1NC(=O)[C@H]2NC(=O)[C@H](NC(=O)[C@@H]3NC(=O)[C@H]4NC(=O)[C@@H](Cc5ccc(c(Cl)c5)Oc5cc3cc(c5O)Oc3ccc(cc3Cl)[C@H]2O)NC(=O)[C@H](N)c2ccc(O)c(c2)Oc2cc(O)cc4c2)c2ccc(O)c(c2)-c2c(O)cc(O)cc21 | 0.063 (≈ 0.047 µM) | – | – |
| 0.125 (≈ 0.061 µM) | – | 0.063 (≈ 0.0307 µM) | 0.063 (≈ 0.0307 µM) | 0.125 (≈ 0.061 µM) | – | – | 0.125 (≈ 0.061 µM) | – | 350000 | – | CC(=O)N[C@@H]1[C@H](O[C@@H]2c3ccc(c(Cl)c3)Oc3cc4cc(c3O[C@@H]3O[C@@H](CO)[C@@H](O)[C@H](O)[C@@H]3NC(=O)CCCCCCC(C)C)Oc3ccc(cc3Cl)C[C@H]3NC(=O)[C@H](N)c5ccc(O)c(c5)Oc5cc(O)cc(c5)[C@H](NC3=O)C(=O)N[C@H]4C(=O)N[C@H]3C(=O)N[C@@H]2C(=O)N[C@H](C(=O)NCCCNCCCNCCCN)c2cc(O)cc(O[C@H]4O[C@H](CO)[C@@H](O)[C@@H](O)[C@@H]4O)c2-c2cc3ccc2O)O[C@@H](CO)[C@@H](O)[C@@H]1O | 0.125 (≈ 0.061 µM) | 80 | 0.06 |
| 0.125 (≈ 0.0623 µM) | – | 0.063 (≈ 0.0314 µM) | 0.063 (≈ 0.0314 µM) | 0.063 (≈ 0.0314 µM) | – | – | 0.063 (≈ 0.0314 µM) | – | 350000 | – | CC(=O)N[C@@H]1[C@H](O[C@@H]2c3ccc(c(Cl)c3)Oc3cc4cc(c3O[C@@H]3O[C@@H](CO)[C@@H](O)[C@H](O)[C@@H]3NC(=O)CCCCCCC(C)C)Oc3ccc(cc3Cl)C[C@H]3NC(=O)[C@H](N)c5ccc(O)c(c5)Oc5cc(O)cc(c5)[C@H](NC3=O)C(=O)N[C@H]4C(=O)N[C@H]3C(=O)N[C@@H]2C(=O)N[C@H](C(=O)NCCN(CCN)CCN)c2cc(O)cc(O[C@H]4O[C@H](CO)[C@@H](O)[C@@H](O)[C@@H]4O)c2-c2cc3ccc2O)O[C@@H](CO)[C@@H](O)[C@@H]1O | 0.125 (≈ 0.0623 µM) | 58 | 0.04 |
| 0.125 (≈ 0.0606 µM) | – | 0.063 (≈ 0.0305 µM) | 0.063 (≈ 0.0305 µM) | 0.125 (≈ 0.0606 µM) | – | – | 0.125 (≈ 0.0606 µM) | – | 350000 | – | CC(=O)N[C@@H]1[C@H](O[C@@H]2c3ccc(c(Cl)c3)Oc3cc4cc(c3O[C@@H]3O[C@@H](CO)[C@@H](O)[C@H](O)[C@@H]3NC(=O)CCCCCCC(C)C)Oc3ccc(cc3Cl)C[C@H]3NC(=O)[C@H](N)c5ccc(O)c(c5)Oc5cc(O)cc(c5)[C@H](NC3=O)C(=O)N[C@H]4C(=O)N[C@H]3C(=O)N[C@@H]2C(=O)N[C@H](C(=O)NCCCNCCCCNCCCN)c2cc(O)cc(O[C@H]4O[C@H](CO)[C@@H](O)[C@@H](O)[C@@H]4O)c2-c2cc3ccc2O)O[C@@H](CO)[C@@H](O)[C@@H]1O | 0.125 (≈ 0.0606 µM) | 81 | 0.03 |
| 0.125 (≈ 0.0623 µM) | – | 0.063 (≈ 0.0314 µM) | 0.063 (≈ 0.0314 µM) | 0.125 (≈ 0.0623 µM) | – | – | 0.125 (≈ 0.0623 µM) | – | 350000 | – | CC(=O)N[C@@H]1[C@H](O[C@@H]2c3ccc(c(Cl)c3)Oc3cc4cc(c3O[C@@H]3O[C@@H](CO)[C@@H](O)[C@H](O)[C@@H]3NC(=O)CCCCCCC(C)C)Oc3ccc(cc3Cl)C[C@H]3NC(=O)[C@H](N)c5ccc(O)c(c5)Oc5cc(O)cc(c5)[C@H](NC3=O)C(=O)N[C@H]4C(=O)N[C@H]3C(=O)N[C@@H]2C(=O)N[C@H](C(=O)NCCCNCCCCN)c2cc(O)cc(O[C@H]4O[C@H](CO)[C@@H](O)[C@@H](O)[C@@H]4O)c2-c2cc3ccc2O)O[C@@H](CO)[C@@H](O)[C@@H]1O | 0.125 (≈ 0.0623 µM) | 81 | 0.05 |
